The nature of series [1]: folding enthalpy; higher = less favourable; fluorescence melt of hairpins on a sequencing array, two-state fit. Particulars: sodium 0.088 M. In short, it runs like this:
(§1)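 On a sequenced MiSeq flow cell, library hairpins with annealed Cy3 and quencher oligos were imaged for Cy3 fluorescence in 2.5 °C steps up to 60 °C, in 50 mM Na-HEPES pH 8.0, 25 mM NaCl. Normalisation used pre-quench Cy3 and control constructs. Bootstrapped two-state fits gave melting temperature and folding enthalpy, combined by inverse variance across four replicates and with fitted temperatures raised by 9.35 °C to match UV melts.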

Series [2] can be described thus: melting temperature; fluorescence melt of hairpins on a sequencing array, two-state fit, raised by 9.35 °C to match UV melts. Particulars: sodium 0.088 M. In short, it runs like this: as §1

With GCCCCGCGAAAGCCAGGC (((..((....))..))), the folding enthalpy in series [1] was -20.8 kcal/mol. Further, in series [2], the Tm stood at 44.8 °C.

With GCCCCGCGAAAGCCGGGC ((((.((....)).)))), in series [1], the folding enthalpy was -18.3 kcal/mol. In addition, in series [2], the Tm came out at 66.4 °C.

On to GCCCCGCGAAAGCGGAGC ((.((((....)))).)), for which, in series [1], the folding enthalpy is -22 kcal/mol. Further, in series [2], the Tm is 68.1 °C.

As for GCCCCGCGAAAGCTGTGC ((.(.((....)).).)), the folding enthalpy in series [1] was -12.1 kcal/mol. Besides, the Tm in series [2] is 30.4 °C.

In the case of GCCCCGGCGAAAGCCGGC (((..(((....)))))), the folding enthalpy in series [1] is -2.7 kcal/mol. For the same sequence, the Tm in series [2] came out at 39.8 °C.

For GCCCCGGGAAACCAGGGC ((((.((....)).)))), in series [1], the folding enthalpy is -33 kcal/mol. Further, the Tm in series [2] came out at 55.5 °C.

On to GCCCGATCGAAAGATGGC (((..(((....)))))), for which the folding enthalpy in series [1] was -23.6 kcal/mol. In series [2], the Tm turned out to be 40.2 °C.

As for GCCCGCCGAAAGGCAGGC (((.(((....))).))), the folding enthalpy in series [1] was -20.8 kcal/mol. Moreover, the Tm in series [2] amounted to 69 °C.

For GCCCGCCGAAAGGCCGGC (((.(((....))).))), the folding enthalpy in series [1] was -19.4 kcal/mol. In addition, the Tm in series [2] came out at 64.8 °C.

Regarding GCCCGCCGAAAGGCTGGC (((.(((....))).))), the folding enthalpy in series [1] was -36.2 kcal/mol. Moreover, the Tm in series [2] worked out at 65.1 °C.

As to GCCCGCGAAAGCGTCGGC ((((((....)))..))), the folding enthalpy in series [1] is -17.9 kcal/mol. Besides, in series [2], the Tm was found to be 56.5 °C.

For the sequence GCCCGCGAAAGCGTGGGC ((((((....)))..))), in series [1], the folding enthalpy is -24.9 kcal/mol. In series [2], the Tm amounted to 68.6 °C.

For the sequence GCCCGCGGAAACGCGAGC ((.((((....)))).)), the folding enthalpy in series [1] was -17.3 kcal/mol. For the same sequence, the Tm in series [2] was 62.2 °C.

Turning to GCCCGGCGAAAGCAAGGC (((..((....))..))), the folding enthalpy in series [1] is -18.6 kcal/mol. The Tm in series [2] was found to be 59 °C.

As for GCCCGGCGAAAGCAGCGC ((.(.((....)).).)), in series [1], the folding enthalpy is -16.4 kcal/mol. Also, the Tm in series [2] stood at 46.5 °C.

For the sequence GCCCGGCGAAAGCCATGC ((..(((....)))..)), the folding enthalpy in series [1] is -8.55 kcal/mol. Moreover, in series [2], the Tm came to 28.8 °C.

Turning to GCCCGGCGAAAGCCTAGC ((..(((....)))..)), in series [1], the folding enthalpy was -13.8 kcal/mol. Besides, the Tm in series [2] came out at 27.2 °C.

On to GCCCGGCGAAAGCGAGGC (((..((....))..))), for which, in series [1], the folding enthalpy was -16.6 kcal/mol. Further, the Tm in series [2] came out at 58.9 °C.

For the sequence GCCCGGCGAAAGCTGAGC ((.(.((....)).).)), the folding enthalpy in series [1] is -18.3 kcal/mol. For the same sequence, the Tm in series [2] was found to be 48.7 °C.

As to GCCCGGGGAAACCCAGGC (((.(((....))).))), the folding enthalpy in series [1] is -32.6 kcal/mol. Besides, in series [2], the Tm worked out at 52.8 °C.

In the case of GCCCGTCGAAAGACCGGC (((.(((....))).))), the folding enthalpy in series [1] is -38.4 kcal/mol. Further, in series [2], the Tm was determined as 52.6 °C.

For GCCCGTCGAAAGACTGGC (((.(((....))).))), in series [1], the folding enthalpy was -48.7 kcal/mol. In series [2], the Tm stood at 55.4 °C.

As to GCCCGTGGAAACACGAGC ((.((((....)))).)), the folding enthalpy in series [1] is -24 kcal/mol. Moreover, the Tm in series [2] amounted to 50.8 °C.

For GCCCTACCGAAAGGTGGC (((..(((....)))))), in series [1], the folding enthalpy was -20.8 kcal/mol. Also, the Tm in series [2] is 49 °C.

Regarding GCCCTAGGAAACCAAGGC (((.(.(....).).))), the folding enthalpy in series [1] is -12 kcal/mol. Besides, the Tm in series [2] came to 28.2 °C.

Take GCCCTCGAAAGAGAGGC ((((((....))).))): the folding enthalpy in series [1] is -31.1 kcal/mol. For the same sequence, the Tm in series [2] came out at 58.2 °C.

GCCCTCGAAAGAGCGGGC ((((((....)))..))): in series [1], the folding enthalpy was -29.2 kcal/mol. Also, the Tm in series [2] was 50.1 °C.

On to GCCCTCGAAAGAGGCGGC ((((((....)))..))), for which the folding enthalpy in series [1] is -19.1 kcal/mol. Besides, in series [2], the Tm is 56 °C.

For GCCCTCGAAAGAGGGGGC ((((((....)))..))), in series [1], the folding enthalpy is -15.1 kcal/mol. Moreover, in series [2], the Tm was 68.4 °C.

As for GCCCTCGAAAGAGTGGC ((((((....))).))), in series [1], the folding enthalpy is -31.9 kcal/mol. In series [2], the Tm is 58.5 °C.

As to GCCCTGCGAAAGCACTGC ((..(((....)))..)), the folding enthalpy in series [1] is -6.98 kcal/mol. Besides, the Tm in series [2] came to 24.6 °C.

Turning to GCCCTGCGAAAGCAGGC (((.(((....)))))), in series [1], the folding enthalpy is -8.08 kcal/mol. In series [2], the Tm came to 65.1 °C.

With GCCCTGCGAAAGCCGAGC ((.(.((....)).).)), the folding enthalpy in series [1] is -11 kcal/mol. In addition, in series [2], the Tm came to 34.5 °C.

On to GCCCTGCGAAAGCCGTGC ((.(.((....)).).)), for which the folding enthalpy in series [1] is -11.6 kcal/mol. In series [2], the Tm is 31.7 °C.

Consider GCCCTGCGAAAGCCTGGC (((..((....))..))), for which, in series [1], the folding enthalpy was -16.2 kcal/mol. The Tm in series [2] stood at 45.5 °C.

Turning to GCCCTGCGAAAGCGGCGC ((.(.((....)).).)), the folding enthalpy in series [1] is -15 kcal/mol. Besides, in series [2], the Tm came out at 62 °C.

Take GCCCTGCGAAAGCTTGGC (((..((....))..))): the folding enthalpy in series [1] was -23 kcal/mol. In addition, in series [2], the Tm worked out at 50.6 °C.

The record behind these values is the array DNA melting data of Ke et al. (doi:10.1101/2024.01.08.574731).
